Several values for one entry are separate records, joined by “and”; a condition that tells them apart may be missing. Identical values can stand only once. Like-named read-outs stand apart in the source and are kept apart here.
Key:
[1] = test system: LPS-stimulated TNFα release; settings: read-out: IC50, TNFα release in the same (human whole blood) assay; cited from earlier work
[2] = test system: LPS-stimulated TNFα ex vivo; settings: patients treated, same bioassay; cited from earlier work
Thermodynamic solubility = assay type: physicochemical
P-glycoprotein = P-glycoprotein (Homo sapiens, UniProt P08183); test: Caco-2 model of intestinal uptake/efflux; assay type: in vitro ADME; settings: unpublished data
serum levels of TNFα = test: Serum TNFα levels after in vivo intravenous LPS challenge; parameters: species or system human; settings: data not shown
In short: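 Healthy subjects received a single oral dose, then an intravenous LPS challenge, and serum TNFα was measured. They fasted 10 h before dosing and 4 h after. Apart from the dosing fluid, no fluid was allowed from 2 h before to 2 h after dosing.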

p38α [3] = target: T1, p38α (Homo sapiens, UniProt Q16539); test: In-house p38α inhibition, ELISA; assay type: biochemical; settings: read-out: IC50 on p38α (ELISA); in-house studies
[4] = test system: ex vivo LPS-induced TNFα secretion; assay type: in vivo, human
In short: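 Healthy adults received randomized, double-blind, placebo-controlled oral doses: ascending single doses of 0.1–75 mg, or once daily for 14 days. Blood was challenged with LPS ex vivo and TNFα measured. An indirect response model with negative feedback on outflow and a 24-h oscillatory baseline was fitted to drug and placebo data together. Individual Bayesian PK estimates served as input. IC50 was a fraction of predose baseline. Bootstrap used 500 iterations.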

p38α [5] = target: T1, p38α; test: In-house p38α inhibition, radiometric; assay type: biochemical; settings: read-out: IC50 on p38α (radiometric); in-house studies
[6] = Population pharmacokinetics of oral BCT197 in healthy volunteers; assay type: in vivo, human
In short: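 Healthy male and non-childbearing female volunteers aged 18–50 y (BMI 18–30 kg/m²) took ascending single doses or once-daily doses for 14 days. Oral solution was used for 0.1–3 mg and tablets for ≥5 mg. Plasma drug was fitted by nonlinear mixed-effects modelling (FOCE Lindström Bates), with lognormal between-subject variability and tablet mixed zero/first-order absorption. Bootstrap used 500 iterations.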

[7] = test system: LPS-stimulated TNFα release; test: LPS-stimulated TNFα release in the human whole blood assay; assay type: cell-based
[8] = Safety and tolerability in healthy subjects; assay type: in vivo, human; settings: data not shown
[9] = Tissue distribution in pigmented and albino rats; assay type: in vivo; settings: pigmented vs albino, unpublished data
[10] = COPD patients; intermittent short-term dosing 75 mg on days 1 and 6; cited from earlier work
[11] = population mean, final estimate

T1 sequence (Q16539 whole entry): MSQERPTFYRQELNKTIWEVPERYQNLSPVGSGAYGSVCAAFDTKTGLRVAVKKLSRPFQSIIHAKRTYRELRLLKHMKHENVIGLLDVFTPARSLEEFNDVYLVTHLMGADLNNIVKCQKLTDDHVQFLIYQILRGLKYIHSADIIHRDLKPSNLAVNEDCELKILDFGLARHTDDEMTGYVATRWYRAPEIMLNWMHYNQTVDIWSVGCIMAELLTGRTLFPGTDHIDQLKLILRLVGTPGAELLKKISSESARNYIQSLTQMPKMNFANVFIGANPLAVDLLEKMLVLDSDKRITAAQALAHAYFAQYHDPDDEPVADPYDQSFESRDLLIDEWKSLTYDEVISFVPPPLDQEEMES
P-glycoprotein, sequence (P08183 whole entry): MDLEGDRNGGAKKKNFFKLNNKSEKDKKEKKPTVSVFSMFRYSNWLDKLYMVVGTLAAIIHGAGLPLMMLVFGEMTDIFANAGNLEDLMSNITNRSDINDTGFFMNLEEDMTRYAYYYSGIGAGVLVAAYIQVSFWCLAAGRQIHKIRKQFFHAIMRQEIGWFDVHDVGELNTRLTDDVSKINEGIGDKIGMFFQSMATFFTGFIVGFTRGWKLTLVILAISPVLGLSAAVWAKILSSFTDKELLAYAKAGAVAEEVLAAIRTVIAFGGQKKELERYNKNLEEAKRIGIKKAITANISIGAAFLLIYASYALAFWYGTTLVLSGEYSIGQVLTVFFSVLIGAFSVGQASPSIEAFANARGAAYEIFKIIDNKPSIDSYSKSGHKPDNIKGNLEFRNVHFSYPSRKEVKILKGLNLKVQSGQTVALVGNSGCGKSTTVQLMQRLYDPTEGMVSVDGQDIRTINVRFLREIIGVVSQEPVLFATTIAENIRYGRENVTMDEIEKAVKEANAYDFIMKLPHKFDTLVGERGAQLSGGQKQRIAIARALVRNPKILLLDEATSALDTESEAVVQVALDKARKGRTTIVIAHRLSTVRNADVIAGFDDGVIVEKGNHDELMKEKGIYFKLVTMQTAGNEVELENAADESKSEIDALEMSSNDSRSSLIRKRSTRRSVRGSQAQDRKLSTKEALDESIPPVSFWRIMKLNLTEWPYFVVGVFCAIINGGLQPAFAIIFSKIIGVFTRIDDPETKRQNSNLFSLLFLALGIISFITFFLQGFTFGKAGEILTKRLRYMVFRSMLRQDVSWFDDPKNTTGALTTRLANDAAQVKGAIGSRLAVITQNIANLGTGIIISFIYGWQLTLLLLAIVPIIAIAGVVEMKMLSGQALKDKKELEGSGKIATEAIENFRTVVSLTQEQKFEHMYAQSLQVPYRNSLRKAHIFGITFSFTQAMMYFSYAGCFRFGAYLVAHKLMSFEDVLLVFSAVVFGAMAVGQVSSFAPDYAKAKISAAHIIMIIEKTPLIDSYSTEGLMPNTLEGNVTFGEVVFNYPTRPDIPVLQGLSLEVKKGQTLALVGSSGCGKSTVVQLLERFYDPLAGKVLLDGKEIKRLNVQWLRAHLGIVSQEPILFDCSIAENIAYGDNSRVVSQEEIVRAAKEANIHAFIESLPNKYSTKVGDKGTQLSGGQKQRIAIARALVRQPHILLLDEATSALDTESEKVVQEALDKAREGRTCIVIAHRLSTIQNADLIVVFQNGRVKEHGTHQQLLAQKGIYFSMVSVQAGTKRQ

In the case of CNC(=O)c1ccc(C)c(-n2c(C)cc(OCc3ccc(F)cc3F)c(Br)c2=O)c1 [PH‐797804], the IC50 [1] is listed as 0.085 µM.
In the case of O=C(Nc1c(Cl)cncc1Cl)c1ccc(OC(F)F)c(OCC2CC2)c1 [rofluminast, roflumilast], the “TNFα levels ex vivo” value [2] is given as “significant suppression”.
For Cc1c(F)cc(C(=O)NC2CC2)cc1-c1ccc(C(=O)NCC(C)(C)C)cn1 [losmapimod], the IC50 [1] is listed as 0.025 µM.
For Cc1ccc(C(=O)NC2CC2)cc1-n1ncc(C(=O)c2cccc(C#N)c2)c1N [BCT197], the pH-independent thermodynamic solubility (Thermodynamic solubility) was about 0.2 mg/mL, the “saturation of low-affinity efflux pump, most likely P-glycoprotein” value (P-glycoprotein) was “not saturated up to 0.1 mg/mL” and the “inhibition of serum levels of TNFα following in vivo intravenous LPS challenge” value (serum levels of TNFα; single oral administration of 20 mg) was 96%. The “inhibition of serum levels of TNFα following in vivo intravenous LPS challenge” value (serum levels of TNFα; single oral administration of 75 mg) was 97%, the IC50 (p38α [3]) was 0.012 µM and the “IC50, concentration at half maximum inhibition” value ([4]; bootstrap median and 90% CI) was 44.3 [30.6;65.5] µg/L. The “Imax, maximum inhibition” value ([4]; bootstrap median and 90% CI) was 0.668 [0.6121;0.752], the “Kout, first order degradation rate of drug response” value ([4]; bootstrap median and 90% CI) was 0.353 [0.170;0.592] 1/h and the “Ktol, first order production rate of negative feedback” value ([4]; bootstrap median and 90% CI) was 0.00281 [0.00173;0.00529] 1/h. The “Maximum inhibition from baseline (Imax), plateau in the typical individual” value ([4]; ex vivo LPS-induced TNFα secretion) was “about 66%”, the “t1/2,ktol (rate constant governing tolerance)” value ([4]; human, in vivo) was 252 h and the “Imax, maximum inhibition” value [4, 11] was 0.663. The “Kout, first order degradation rate of drug response” value [4, 11] was 0.348 h⁻¹, the “Ktol, first order production rate of negative feedback” value [4, 11] was 0.00276 h⁻¹ and the “IC50, concentration at half maximum inhibition” value ([4]; population mean, final estimate, plasma concentration, modeled as fraction of predose baseline) was 44 µg/L and 44.3 µg/L. For the same compound, the “t1/2,kout (hysteresis in drug effect)” value ([4]; single dose) was 2 h, the IC50 (p38α [5]) was 0.037 µM and the “Bmax, total binding capacity (tissue binding)” value ([6]; bootstrap median and 90% CI) was 507 [308;806] µg. The “K1b, first order transfer rate from central compartment into shunt compartment” value ([6]; bootstrap median and 90% CI) was 0.0105 [0.00791;0.0132] 1/h, the “Kt=Kint1, first-order oral absorption rate constant of tablet” value ([6]; bootstrap median and 90% CI) was 1.13 [0.934;1.42] 1/h and the “Rate, zero order oral absorption rate (tablet)” value ([6]; bootstrap median and 90% CI) was 2310 [2170;2530] µg/h. The “V1/F, volume of central compartment” value ([6]; bootstrap median and 90% CI) was 71.5 [58.1;98.7] L, the “fc, fraction of oral dose (tablet) absorbed in a zero-order fashion” value ([6]; bootstrap median and 90% CI) was 0.342 [0.291;0.392] and the “CL/F, oral drug clearance” value ([6]; bootstrap median and 90% CI, 500 iterations) was 1.77 [1.47;2.05] L/h. The “rise in drug levels in reaching steady-state” value ([6]; once-daily regimen, on average) was 3 fold, the “time of double peak behavior postdose” value ([6]; plasma concentration profile) was 18 to 24 h and the “Bmax, total binding capacity (tissue binding)” value [6, 11] was 500 µg. For the same compound, the “K1b, first order transfer rate from central compartment into shunt compartment” value [6, 11] was 0.0106 h⁻¹, the “Kt=Kint1, first-order oral absorption rate constant of tablet” value [6, 11] was 1.12 h⁻¹ and the “V1/F, volume of central compartment” value [6, 11] was 71.9 L. The “V2/F, volume of peripheral compartment” value [6, 11] was 25.5 L, the “CL/F, oral drug clearance” value ([6]; population mean, final estimate, healthy volunteers, oral 0.1-75 mg) was 1.76 L/h and the “fc, fraction of oral dose (tablet) absorbed in a zero-order fashion” value ([6]; population mean, final estimate, modeled in logit domain and back transformed) was 0.344. The “Ks, first-order oral absorption rate constant of solution” value ([6]; population mean, fixed) was 5 (fixed) 1/h, the “Tlag, absorption lag time” value ([6]; population mean, fixed) was 0.232 (fixed) h and the “Tpump, shunt compartment emptying lag time” value ([6]; population mean, fixed) was 18 (fixed) h. For the same compound, the “fraction (fc) of dose absorbed by the first-order process” value ([6]; tablets, mixed-order absorption model, on average) was 66%, the IC50 ([7]; read-out: IC50 (total drug), LPS-stimulated TNFα release, human whole blood assay, total drug) was 0.051 µM and the IC50 ([7]; read-out: free IC50, LPS-stimulated TNFα release, human whole blood assay, free drug) was 0.024 µM. For the same compound, the “Tolerability, continuous dosing” value ([8]; continuous dosing of 10 mg) was “acneiform skin rashes”, the “Tolerability, single high doses” value ([8]; single high doses up to 75 mg) was “well tolerated” and the “tissue distribution / retention in melanin-containing tissues” value [9] was “remained much longer detectable in the skin and eye of the pigmented but not albino animal”. For the same compound, the “lung function (FEV1)” value [10] was “marked improvement”.

Reference: paper PMC4759708 (CPT: Pharmacometrics & Systems Pharmacology, 2015)
